In the library only some 1.6% were active in any assay of this set; here they are far more common.
sPLA2-III inh – Inhibits HGIII-sPLA2 liposome hydrolysis, primary screen. Q9NZ20. QFRET BODIPY PC-A2 liposome hydrolysis, fluorescence. inhibition, % at 12.2 µM. 370,000 compounds, 0.56% hits. AID 743126;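 active = inhibition above mean plus 3 SD of compounds lying within the high and low control bounds, cut at about 19% in these data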
PLCb3 inh – inhibitors of human phospholipase C beta3 | Purified PLC-beta3, fluorogenic substrate, fluorescence | 370,000 compounds, 0.18% hits | inhibition, % at 12.2 µM; in the data active = inhibition above about 11%
PLC-gamma1 inh – inhibitors of human phospholipase C gamma1; P19174; purified PLC-gamma1, fluorogenic substrate, fluorescence; inhibition, % at 12.2 µM; 370,000 compounds, 0.84% hits; AID 720700
proCasp3 act – activates human procaspase-3 | P42574 | recombinant procaspase-3 D3A, Ac-DEVD-pNA absorbance 405 nm | activation, % at 8.5 µM | 330,000 compounds, 0.11% hits | AID 463141;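 active = activation above the mean of all tested compounds plus 3 SD, cut at about 21% in these data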
Target sequence (P42574 whole entry D9A/D28A/D175A): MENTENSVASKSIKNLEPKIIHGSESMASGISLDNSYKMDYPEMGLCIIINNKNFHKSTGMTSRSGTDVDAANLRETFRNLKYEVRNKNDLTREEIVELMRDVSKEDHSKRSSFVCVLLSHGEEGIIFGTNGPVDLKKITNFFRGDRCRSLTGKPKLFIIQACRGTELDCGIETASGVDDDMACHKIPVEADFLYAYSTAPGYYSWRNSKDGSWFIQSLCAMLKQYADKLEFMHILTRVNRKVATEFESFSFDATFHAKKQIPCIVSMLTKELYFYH
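Evaluation: percent activation relative to control range; Material: Procaspase-3 D3A mutant, all three cleavage aspartates alanine; Compound: single dose, 8.5 µM nominal compound, 0.8% DMSO; Replication: one well per compound; Signal: absorbance at 405 nm, 0 and 120 min; Schedule: 1 h preincubation plus 2 h reaction at 25 °C.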
proCasp7 act – counter-screen: procaspase-7 (human) activation; recombinant procaspase-7, Ac-DEVD-pNA absorbance 405 nm; D23A/D198A/D206A triple mutant, cannot self-cleave; scale: DMSO 0, 5 µM enzyme 100; 330,000 compounds, 0.093% hits; AID 463210; activation, % at 8.5 µM; P55210;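 active = percent activation above the screen-wide mean plus 3 SD, cut at about 25% in these data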
Target sequence (P55210 whole entry D23A/D198A/D206A): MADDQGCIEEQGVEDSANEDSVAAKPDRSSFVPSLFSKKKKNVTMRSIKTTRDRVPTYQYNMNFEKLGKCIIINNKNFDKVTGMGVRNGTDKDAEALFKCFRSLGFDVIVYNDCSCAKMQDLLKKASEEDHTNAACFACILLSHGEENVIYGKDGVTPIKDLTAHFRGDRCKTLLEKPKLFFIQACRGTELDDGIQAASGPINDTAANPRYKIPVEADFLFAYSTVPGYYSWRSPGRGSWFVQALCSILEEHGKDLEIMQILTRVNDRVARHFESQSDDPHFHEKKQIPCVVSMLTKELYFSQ
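Assay system: Uncleavable procaspase-7 mutant enzyme / Input: 2 µM procaspase-7 mutant as dispensed / Dosing: single nominal 8.5 µM compound dose, 0.8% DMSO final / Timing: 1 h enzyme–compound preincubation and 2 h substrate reaction, both 25 °C / Detection: p-Nitroaniline absorbance at 405 nm, read at 0 and 120 min / Replication: singlicate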
PLCg1 ctr – PLC-gamma1 inhibition, counter-screen for PLC-beta3 hits | AID 743258 | purified PLC-gamma1, fluorogenic substrate, fluorescence | shares compounds with PLC-gamma1 inh | 3,300 compounds, 3.1% hits | inhibition, % at 12.3 µM
PLCbeta3 conf – human PLC-beta3 inhibition, confirmation | shares compounds with PLC-gamma1 inh | purified PLC-beta3, fluorogenic substrate fluorescence | inhibition, % at 12.3 µM | 3,300 compounds, 1% hits | AID 743261; in the data active = inhibition above about 11%
sPLA2 confirm – human GIII-sPLA2 inhibition, confirmation. 2,000 compounds, 34% hits. shares compounds with sPLA2-III inh. inhibition, % at 12.2 µM. AID 743280. recombinant hGIII-sPLA2, BODIPY PC-A2 QFRET fluorescence;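 active = mean inhibition across triplicates above the hit cutoff set in the earlier primary screen, cut at about 19% in these data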
BODIPY interf – counter-screen for HGIII-sPLA2 inhibitors: 535nm fluorescence interference | shares compounds with sPLA2-III inh | BODIPY FL product fluorescence interference, QFRET | inhibition, % at 12.2 µM | 2,000 compounds, 8.5% hits | AID 743282;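 active = average inhibition above the solvent-only control mean plus 3 SD, cut at about 6% in these data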
BODIPY interf DR – counter-screen for HGIII-sPLA2 inhibitors: 535nm fluorescence interference, dose response; BODIPY FL product fluorescence interference, cell-free; IC50, µM; shares compounds with sPLA2-III inh; 240 tested, under 10 active;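 active = IC50 at or below 10 µM; inactive = IC50 above 10 µM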
Hits are given with their value; i = inactive; nt = no result given; ! = a repeat was not active. Rule as the data show it, unless noted: active = inhibition above about 9.5%; inactive = the rest.

SMILES	sPLA2-III inh	PLCb3 inh	PLC-gamma1 inh	proCasp3 act	proCasp7 act	sPLA2 confirm	BODIPY interf	others
O=C(COC(=O)/C=C/c1ccc(Cl)cc1)Nc1ccc2c(c1)OCCO2	22	i	i	i	i	i	i
COC(=O)c1cc(Cl)cc(Cl)c1OS(=O)(=O)N(C)C	i	i	i	i	i	nt	nt
O=C(CCN1C(=O)/C(=C\c2ccccc2)SC1=S)NNC(=O)c1ccccc1O	25	i	i	i	i	i	i
CC(=O)c1c(C)nc2sc3c(=N)n(N)cnc3c2c1-c1ccc(Cl)cc1	30	i	i	i	i	i	i
O=C(NNC(=O)c1cc2cc(Br)ccc2oc1=O)c1ccc(O)cc1O	20	i	i	i	i	26	i
COc1ccc(C(C)C)cc1-c1cccc2nncn12	21	i	i	nt	nt	i	i
O=C(Nc1ccc(Cl)c(Cl)c1)c1ccccc1	i	i	i	i	i	nt	nt
CCCC12CN3CC(C)(CN(C1)C3c1ccc([N+](=O)[O-])o1)C2=O (stereo unspecified)	i	i	i	i	i	nt	nt
Cn1cnc(CCNC(=O)C[C@H]2CC[C@@H]3[C@H](COC[C@H](O)CN3C(=O)C3CCCC3)O2)c1	i	i	i	nt	nt	nt	nt
O=C(COC(=O)c1ccc2c(c1)OCO2)Nc1ccccc1F	i	i	i	i	i	nt	nt
CC1CCCCC1NC(=O)c1c(O)nc2ccccn2c1=O (stereo unspecified)	i	i	i	i	i	nt	nt
NNC(=O)c1nc[nH]c1C(=O)Nc1ccccc1	27.2	i	i	i	i	i	i
CCOC(=O)N1CCN(C(=O)C[C@H]2C[C@@]3(C(=O)OC)C(=C[C@H](C4CCCC4)O[C@@H]3C)N(Cc3ccc(Cl)cc3Cl)C2=O)CC1	i	i	i	nt	nt	nt	nt
Cc1cc(NC(=O)C(C)C)ncc1NC(=O)c1ccco1	20.0	i	i	i	i	i	i
O=c1[nH]nc(SCCS(=O)(=O)c2ccc(F)cc2)n1-c1ccc2c(c1)OCCO2	21	i	i	i	i	i	i
CC(C)CN1C(=O)C[C@@]2(C(=O)N(C)c3ccc(NS(=O)(=O)C4CC4)cc32)C1c1ccccc1 (stereo partly specified)	i	i	i	nt	nt	nt	nt
COc1ccc(OC)c(NC(=O)COC(=O)CCCN=C2NS(=O)(=O)c3ccccc32)c1	20	i	i	i	i	i	i
O=C(O)C1CCCCC1C(=O)NCc1ccc(Cl)c(Cl)c1 (stereo unspecified)	i	i	i	i	i	nt	nt
CCC(=O)Nc1nc2ccccc2n1CCN(C)C	i	i	i	i	i	nt	nt
CCc1cccc(CC)c1NC(=S)NCC(c1cccnc1)N1CCOCC1 (stereo unspecified)	24	i	i	i	i	i	i
CCOc1nc(Nc2ccc([N+](=O)[O-])cc2)nc(NC(C)(C)C)n1	21	i	9.8	i	i	i	i	PLCg1 ctr=i;PLCbeta3 conf=i
COC(=O)Cc1ccc(NC(=S)NNC(=O)C2CC2)cc1	i	i	i	i	i	nt	nt
Nc1nc2c(ncn2[C@@H]2O[C@H](CNC(=O)[C@H](N)Cc3cncn3COCc3ccccc3)[C@@H](O)[C@H]2O)c(=O)[nH]1	i	i	i	nt	nt	nt	nt
Oc1c(C=C2N=c3ccccc3=N2)sc(=S)n1C1CCCCC1	20!	i	i	i	i	i	i
CCC(Sc1nc2ccccc2s1)C(=O)Nc1nnc(C)s1 (stereo unspecified)	19	i	i	i	i	i	i
SMILES	sPLA2-III inh	PLCb3 inh	PLC-gamma1 inh	proCasp3 act	proCasp7 act	sPLA2 confirm	BODIPY interf	others
CN(C)C(=O)c1ccc(NC(=O)CN2C(=O)NC3(CCCc4ccccc43)C2=O)cc1 (stereo unspecified)	i	i	i	i	i	nt	nt
O=C(O)c1cc(O)c2c(c1)[C@H]([C@H]1c3cc(C(=O)O)cc(O)c3C(=O)c3c(O[C@@H]4O[C@H](CO)[C@@H](O)[C@H](O)[C@H]4O)cccc31)c1cccc(OC3O[C@H](CO)[C@@H](O)[C@H](O)[C@H]3O)c1C2=O (stereo partly specified)	27	19	33	i	i	i	i	PLCg1 ctr=28;PLCbeta3 conf=i
COc1ccc(/C=C(/NC(=O)c2ccc(C)cc2)C(=O)N2CCCC2)cc1OC	i	i	i	i	i	nt	nt
CCCN(CCC)C(=O)c1oc2ccccc2c1NC(=O)Cc1cccc(OC)c1	20	i	i	i	i	i	i
CN(C)c1ccc(/C=N/NC(N)=S)cc1[N+](=O)[O-]	21	i	16	i	i	20	i	PLCg1 ctr=i;PLCbeta3 conf=i
Cc1ccc(C(=O)NC(=S)NNC(=O)c2ccccc2O)cc1	32	i	i	i	i	37	i	BODIPY interf DR=i
Cc1nc2ccccn2c1C(=O)N=Nc1c(O)n(CCC(C)C)c2ccccc12	22	i	i	i	i	i	i
C#CCNC(=O)C[C@H]1C[C@@]2(C(=O)OC)C(=C[C@H](C(C)(C)C)O[C@@H]2C)N(Cc2cccc3ccccc23)C1=O	i	i	i	nt	nt	nt	nt
C=CCn1c(O)c(N=NC(=S)Nc2ccc(OC)cc2)c2ccccc21	i	i	i	i	i	nt	nt
COc1ccc(/C=C2/C(=O)N(c3ccccc3)N=C2C)cc1	nt	nt	nt	i	i	nt	nt
Cc1ccc(NC(=S)NNC(=O)CSc2nnc(-c3ccc(C)cc3)n2C2CCCCC2)cc1	24	i	i	nt	nt	i	i
CC1CC2(CC(C)(C(=O)CSc3nc4ccccc4s3)OC2=O)C(=O)O1 (stereo unspecified)	i	i	i	i	i	nt	nt
Cn1c(=O)[nH]c2c(Br)nccc21	i	i	i	nt	nt	nt	nt
COc1cc(NC(=O)N2CCc3nc(NCc4cccc(Oc5ccccc5)c4)ncc3C2)cc(OC)c1OC	i	i	i	nt	nt	nt	nt
CCOCCCn1c(-c2ccc(Cl)cc2)n[nH]c1=S	22	i	i	i	i	i	i
CCN(CC)S(=O)(=O)c1ccc(C)c(NC(=S)NNC(=O)C2CC2)c1	20	i	i	i	i	23	i
CCn1c(=S)[nH]c2scc(-c3cccs3)c2c1=O	i	i	i	nt	nt	nt	nt
Cc1cc(C)c(O)c(-c2n[nH]c3c2C(c2cccc(O)c2)N(Cc2ccco2)C3=O)c1 (stereo unspecified)	24	i	i	i	i	i	i
